Biological target: T1, Sodium-dependent dopamine transporter (Rattus norvegicus, UniProt P23977)
Experiment: Binding affinity against dopamine transporter using radioligand as [3H]GBR 12935
Outline: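 DAT binding by displacement of 2 nM [3H]GBR 12935 or 0.01 nM [125I]RTI 55. Drugs were in 55.2 mM sodium phosphate buffer, pH 7.4, with 1 mg/mL BSA; radioligand was in the same buffer with chymostatin, leupeptin, EDTA and EGTA. Incubated in triplicate for 18-24 h at 4 °C to equilibrium, then filtered over polyethylenimine-presoaked GF/B filters. IC50 derived.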

T1 sequence (P23977 whole entry): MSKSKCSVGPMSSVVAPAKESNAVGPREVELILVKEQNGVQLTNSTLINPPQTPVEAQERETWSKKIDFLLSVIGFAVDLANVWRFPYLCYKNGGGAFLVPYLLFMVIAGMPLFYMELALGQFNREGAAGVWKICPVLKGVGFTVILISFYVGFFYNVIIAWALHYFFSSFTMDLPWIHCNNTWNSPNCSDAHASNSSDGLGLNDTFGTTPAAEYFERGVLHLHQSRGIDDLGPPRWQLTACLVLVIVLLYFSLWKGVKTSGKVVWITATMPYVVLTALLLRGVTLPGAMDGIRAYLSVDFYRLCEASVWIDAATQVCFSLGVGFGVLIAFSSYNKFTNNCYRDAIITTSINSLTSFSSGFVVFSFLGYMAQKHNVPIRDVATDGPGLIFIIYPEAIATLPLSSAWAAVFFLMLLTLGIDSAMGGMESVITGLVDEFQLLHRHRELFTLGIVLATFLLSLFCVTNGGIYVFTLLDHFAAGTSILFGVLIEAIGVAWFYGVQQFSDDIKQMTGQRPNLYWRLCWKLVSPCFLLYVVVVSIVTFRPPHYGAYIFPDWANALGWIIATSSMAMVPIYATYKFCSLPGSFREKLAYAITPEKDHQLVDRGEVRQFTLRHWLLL

SMILES | IC50 [nM]
C[C@@H]1CN(CCOC(c2ccccc2)c2ccccc2)[C@@H](C)CN1CCOC(c1ccccc1)c1ccccc1 | 33
NCCCCNCCOC(c1ccccc1)c1ccccc1 | 9780
CC1(C)CN(CCCc2ccccc2)CCN(CCOC(c2ccccc2)c2ccccc2)C1 | 286
C(=C\c1ccccc1)/CN1CCCN(CCOC(c2ccccc2)c2ccccc2)CC1 | 8.6
C[C@@H]1CN(CCCc2ccccc2)[C@@H](C)CN1CCCc1ccccc1 | 9940

Biological target: T1, Sodium-dependent dopamine transporter
Experiment: Compound was tested for binding against Dopamine transporter using radioligand as […]

SMILES | IC50 [nM]
c1ccc(C(OCCN2CCN(CCOC(c3ccccc3)c3ccccc3)CC2)c2ccccc2)cc1 | 1.6
Fc1ccc(C(OCCN2CCN(CCOC(c3ccc(F)cc3)c3ccc(F)cc3)CC2)c2ccc(F)cc2)cc1 | 1.1

Biological target: T1, Sodium-dependent dopamine transporter
Experiment: Inhibition of dopamine DA reuptake
Outline: (§1)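 Uptake into synaptosomes in Krebs-phosphate buffer, pH 7.4, with ascorbic acid 1 mg/mL and pargyline 50 µM. Final tracer was 5 nM [3H]DA or 2 nM [3H]5HT. Incubated at 25 °C for 15 min (DA) or 30 min (5HT), then filtered and filter tritium counted. IC50 derived.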

SMILES | IC50 [nM]
c1ccc(CCCNCCCCNCCOC(c2ccccc2)c2ccccc2)cc1 | 35
c1ccc(C(OCCN2CCN(CCOC(c3ccccc3)c3ccccc3)CC2)c2ccccc2)cc1 | 12
c1ccc(CCCN2CCNCC2)cc1 | > 30000
Fc1ccc(C(OCCN2CCCN(CCCc3ccccc3)CC2)c2ccc(F)cc2)cc1 | 3.4
Fc1ccc(C(OCCN2CCC[C@H]2CNCCCc2ccccc2)c2ccc(F)cc2)cc1 | 29
Fc1ccc(C(OCCN2CCN(CCOC(c3ccc(F)cc3)c3ccc(F)cc3)CC2)c2ccc(F)cc2)cc1 | 40
C[C@@H]1CN(CCOC(c2ccc(F)cc2)c2ccc(F)cc2)[C@@H](C)CN1C/C=C/c1ccccc1 | 28
Fc1ccc(C(OCCN2CCCN(C/C=C/c3ccccc3)CC2)c2ccc(F)cc2)cc1 | 3.4
C[C@@H]1CN(CCOC(c2ccccc2)c2ccccc2)[C@@H](C)CN1CCOC(c1ccccc1)c1ccccc1 | 35
Fc1ccc(C(OCCN2CCNCC2)c2ccc(F)cc2)cc1 | 71
C[C@@H]1CN(CCOC(c2ccc(F)cc2)c2ccc(F)cc2)[C@@H](C)CN1CCCc1ccccc1 | 15
CC1(C)CN(CCCc2ccccc2)CCN(CCOC(c2ccccc2)c2ccccc2)C1 | 87
C(=C\c1ccccc1)/CN1CCCN(CCOC(c2ccccc2)c2ccccc2)CC1 | 0.6
C[C@@H]1CN(CCCc2ccccc2)[C@@H](C)CN1CCCc1ccccc1 | 1330
C[C@@H]1CN(CCCc2ccccc2)[C@@H](C)CN1 | > 30000
c1ccc(CCCN2CCN(CCCc3ccccc3)CC2)cc1 | 1640

Biological target: T1, Sodium-dependent dopamine transporter
Experiment: Binding against Dopamine transporter using radioligand as [3H]GBR 12935

SMILES | IC50 [nM]
c1ccc(CCCNCCCCNCCOC(c2ccccc2)c2ccccc2)cc1 | 80
c1ccc(C(OCCN2CCN(CCOC(c3ccccc3)c3ccccc3)CC2)c2ccccc2)cc1 | 9.3
c1ccc(CCCN2CCNCC2)cc1 | > 30000
Fc1ccc(C(OCCN2CCCN(CCCc3ccccc3)CC2)c2ccc(F)cc2)cc1 | 4.4
Fc1ccc(C(OCCN2CCC[C@H]2CNCCCc2ccccc2)c2ccc(F)cc2)cc1 | 104
Fc1ccc(C(OCCN2CCN(CCOC(c3ccc(F)cc3)c3ccc(F)cc3)CC2)c2ccc(F)cc2)cc1 | 7.3
C[C@@H]1CN(CCOC(c2ccc(F)cc2)c2ccc(F)cc2)[C@@H](C)CN1C/C=C/c1ccccc1 | 23
Fc1ccc(C(OCCN2CCCN(C/C=C/c3ccccc3)CC2)c2ccc(F)cc2)cc1 | 2.6
Fc1ccc(C(OCCN2CCNCC2)c2ccc(F)cc2)cc1 | 104
C[C@@H]1CN(CCOC(c2ccc(F)cc2)c2ccc(F)cc2)[C@@H](C)CN1CCCc1ccccc1 | 40
C[C@@H]1CN(CCCc2ccccc2)[C@@H](C)CN1 | > 30000
C[C@@H]1CN(CCOC(c2ccccc2)c2ccccc2)[C@@H](C)CN1CCCc1ccccc1 | 21
c1ccc(CCCN2CCN(CCCc3ccccc3)CC2)cc1 | 7760

Biological target: Sodium-dependent serotonin transporter (Rattus norvegicus, UniProt P31652)
Sequence (P31652 whole entry): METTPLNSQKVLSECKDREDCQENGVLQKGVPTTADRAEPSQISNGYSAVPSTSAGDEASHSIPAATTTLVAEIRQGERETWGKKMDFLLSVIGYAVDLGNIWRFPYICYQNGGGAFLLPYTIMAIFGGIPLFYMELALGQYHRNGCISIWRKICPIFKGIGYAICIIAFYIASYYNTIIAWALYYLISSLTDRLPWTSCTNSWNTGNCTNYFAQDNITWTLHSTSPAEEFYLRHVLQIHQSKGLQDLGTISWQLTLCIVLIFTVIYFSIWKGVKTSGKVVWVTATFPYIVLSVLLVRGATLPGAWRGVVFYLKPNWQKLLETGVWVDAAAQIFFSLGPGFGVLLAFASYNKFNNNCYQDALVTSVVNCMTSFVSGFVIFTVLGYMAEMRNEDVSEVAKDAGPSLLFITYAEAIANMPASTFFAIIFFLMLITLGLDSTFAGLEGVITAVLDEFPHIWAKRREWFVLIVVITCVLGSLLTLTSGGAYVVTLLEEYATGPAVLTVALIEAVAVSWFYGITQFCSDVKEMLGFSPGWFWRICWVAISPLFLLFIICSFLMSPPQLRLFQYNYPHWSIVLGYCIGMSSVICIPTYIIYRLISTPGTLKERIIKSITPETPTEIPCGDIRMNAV
Experiment: Inhibition of [3H]5-HT reuptake at rat serotonin transporter
Outline: as §1

SMILES | IC50 [nM]
c1ccc(CCCNCCCCNCCOC(c2ccccc2)c2ccccc2)cc1 | 376
c1ccc(C(OCCN2CCN(CCOC(c3ccccc3)c3ccccc3)CC2)c2ccccc2)cc1 | 1710
c1ccc(CCCN2CCNCC2)cc1 | 361
Fc1ccc(C(OCCN2CCCN(CCCc3ccccc3)CC2)c2ccc(F)cc2)cc1 | 112
Fc1ccc(C(OCCN2CCC[C@H]2CNCCCc2ccccc2)c2ccc(F)cc2)cc1 | 20100
Fc1ccc(C(OCCN2CCN(CCOC(c3ccc(F)cc3)c3ccc(F)cc3)CC2)c2ccc(F)cc2)cc1 | 278
C[C@@H]1CN(CCOC(c2ccc(F)cc2)c2ccc(F)cc2)[C@@H](C)CN1C/C=C/c1ccccc1 | 1180
Fc1ccc(C(OCCN2CCCN(C/C=C/c3ccccc3)CC2)c2ccc(F)cc2)cc1 | 234
C[C@@H]1CN(CCOC(c2ccccc2)c2ccccc2)[C@@H](C)CN1CCOC(c1ccccc1)c1ccccc1 | 6220
Fc1ccc(C(OCCN2CCNCC2)c2ccc(F)cc2)cc1 | 1400
NCCCCNCCOC(c1ccccc1)c1ccccc1 | 6830
C[C@@H]1CN(CCOC(c2ccc(F)cc2)c2ccc(F)cc2)[C@@H](C)CN1CCCc1ccccc1 | 459
CC1(C)CN(CCCc2ccccc2)CCN(CCOC(c2ccccc2)c2ccccc2)C1 | 3150
C(=C\c1ccccc1)/CN1CCCN(CCOC(c2ccccc2)c2ccccc2)CC1 | 503
C[C@@H]1CN(CCCc2ccccc2)[C@@H](C)CN1CCCc1ccccc1 | 2530
C[C@@H]1CN(CCCc2ccccc2)[C@@H](C)CN1 | 12200
C[C@@H]1CN(CCOC(c2ccccc2)c2ccccc2)[C@@H](C)CN1CCCc1ccccc1 | 1730
c1ccc(CCCN2CCN(CCCc3ccccc3)CC2)cc1 | 1340

Biological target: Monoamine transporters; serotonin & dopamine (Rattus norvegicus) (UniProt P31652+P23977)
Sequence (P23977 whole entry, looked up): as the sequence (P23977 whole entry) above
Sequence (P31652 whole entry, looked up): as the sequence (P31652 whole entry) above
Experiment: Ratio of binding affinities of Serotonin transporter vs Dopamine transporter reuptake
Assay type: protein assay
Outline: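 Ratio is the IC50 for [3H]5HT reuptake over the IC50 for [3H]DA reuptake. Both were measured in synaptosomes at 25 °C: 2 nM [3H]5HT for 30 min and 5 nM [3H]DA for 15 min, in Krebs-phosphate buffer, pH 7.4, with pargyline and ascorbic acid.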

SMILES | Ratio
c1ccc(CCCNCCCCNCCOC(c2ccccc2)c2ccccc2)cc1 | 11
c1ccc(C(OCCN2CCN(CCOC(c3ccccc3)c3ccccc3)CC2)c2ccccc2)cc1 | 1.3
Fc1ccc(C(OCCN2CCCN(CCCc3ccccc3)CC2)c2ccc(F)cc2)cc1 | 33
Fc1ccc(C(OCCN2CCC[C@H]2CNCCCc2ccccc2)c2ccc(F)cc2)cc1 | 693
Fc1ccc(C(OCCN2CCN(CCOC(c3ccc(F)cc3)c3ccc(F)cc3)CC2)c2ccc(F)cc2)cc1 | 5.5
C[C@@H]1CN(CCOC(c2ccc(F)cc2)c2ccc(F)cc2)[C@@H](C)CN1C/C=C/c1ccccc1 | 42
Fc1ccc(C(OCCN2CCCN(C/C=C/c3ccccc3)CC2)c2ccc(F)cc2)cc1 | 69
C[C@@H]1CN(CCOC(c2ccccc2)c2ccccc2)[C@@H](C)CN1CCOC(c1ccccc1)c1ccccc1 | 1.1
Fc1ccc(C(OCCN2CCNCC2)c2ccc(F)cc2)cc1 | 0.7
C[C@@H]1CN(CCOC(c2ccc(F)cc2)c2ccc(F)cc2)[C@@H](C)CN1CCCc1ccccc1 | 31
CC1(C)CN(CCCc2ccccc2)CCN(CCOC(c2ccccc2)c2ccccc2)C1 | 36
C(=C\c1ccccc1)/CN1CCCN(CCOC(c2ccccc2)c2ccccc2)CC1 | 838
C[C@@H]1CN(CCCc2ccccc2)[C@@H](C)CN1CCCc1ccccc1 | 0.1
c1ccc(CCCN2CCN(CCCc3ccccc3)CC2)cc1 | 0.2

Test system: not listed separately
Experiment: Ratio of receptor binding affinities of [3H]5-HT vs [125I]-RTI 55 uptake

SMILES | Ratio
c1ccc(C(OCCN2CCN(CCOC(c3ccccc3)c3ccccc3)CC2)c2ccccc2)cc1 | 7.5
Fc1ccc(C(OCCN2CCN(CCOC(c3ccc(F)cc3)c3ccc(F)cc3)CC2)c2ccc(F)cc2)cc1 | 36.4
